Data on 38 molecules can be found in ChEMBL document CHEMBL1128509, “A novel type of retinoic acid receptor antagonist: synthesis and structure-activity relationships of heterocyclic ring-containing benzoic acid derivatives” (J Med Chem, 1995).

Active and inactive are the calls of the source. The rule behind the calls is not given here.

The subject of one experiment is HL-60. Description: Concentration inhibiting the differentiation-inducing activity of all-trans-retinoic acid (ATRA)(1*10e-8M) in human promyelocytic leukemia cells. The format is functional, cell-based. In a few lines:
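HL-60 cells at 1 × 10^5 cells/mL, 1 mL/well, exposed to ATRA (1.0 × 10^-8 M) plus graded test compound concentrations; 5 days in 5% CO2/air. Cells stained with FITC anti-CD11b, fixed in 0.2% paraformaldehyde, and analysed by flow cytometry for % CD11b-positive cells. IC50 read from activity vs log compound concentration plots; mean of two experiments.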

Experiment [1] is described as follows: The concentration required to inhibit the binding of [3H]ATRA to retinoic acid receptor in human promyelocytic leukemia cells.
The species named for a further experiment is Homo sapiens. In words: Differentiation-inducing activity of the compound. ED1/3 value was obtained from the percentage of the differentiated cells (CD11b-positive cells); No activity at concentrations below 3.0e-6M. The format is functional.
A short description of experiment [2]: Differentiation-inducing activity of the compound. ED1/3 value was obtained from the percentage of the differentiated cells (CD11b-positive cells). The format is functional, Homo sapiens. In a few lines:
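Human promyelocytic leukemia HL-60 cells were exposed to compound alone and scored for differentiation toward mature granulocytes. The read-out was the percentage of CD11b-positive (differentiated) cells, and ED1/3 was derived from these percentages. Activity was judged at concentrations below 3.0 × 10^-6 M. Values are the mean of two experiments.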

As usually defined, the IC50 is the concentration needed to halve the response being measured. High values mean weaker potency, low ones greater potency. In the case of `CC1(C)CCC(C)(C)c2cc3c(cc21)CCc1c(-c2ccc(C(=O)O)cc2)cnnc1-3`, the IC50 is more than 3000 nM in the experiment on HL-60 and more than 50 nM in experiment [1].
On the same counts, the results for `CC1(C)CCC(C)(C)c2cc3c(cc21)CCc1c(-c2ccc(C(=O)O)cc2)nn(Cc2ccccc2)c1-3` are 56 nM and 1.5 nM.
For `CC1(C)CCC(C)(C)c2cc3c(cc21)CCc1c(-c2ccc(C(=O)O)cc2)cn(Cc2cccs2)c1-3`, in that order: 540 nM and 4.5 nM.
For `COc1cc2c(cc1C(C)C)CCc1c(-c3ccc(C(=O)O)cc3)cn(Cc3cccnc3)c1-2`, in that order: 170 nM and 22 nM.
`Cn1nc2c(c1-c1ccc(C(=O)O)cc1)CCc1cc3c(cc1-2)C(C)(C)CCC3(C)C`: the ED1/3 entry in the experiment listed under Homo sapiens was “inactive”. The IC50 in experiment [1] amounted to 80 nM.
For `CC1(C)CCC(C)(C)c2cc3c(cc21)CCc1c(-c2ccc(C(=O)O)cc2)cn(CCc2ccccn2)c1-3`, the figures for the 50% inhibitory concentration (IC50) (with HL-60; in experiment [1]) were 1300 nM and 16 nM, respectively.
For `Cc1cc2c(cc1OC(C)C)-c1c(c(-c3ccc(C(=O)O)cc3)cn1Cc1cccnc1)CC2`, in that order: 37 nM and 3.7 nM.
For `CC1(C)CCC(C)(C)c2cc3c(cc21)CCc1c(-c2ccc(C(=O)O)cc2)ccnc1-3`, in that order: more than 3000 nM and more than 50 nM.
On to `CC1(C)CCC(C)(C)c2cc3c(cc21)CCc1c(-c2ccc(C(=O)O)cc2)cn(Cc2cccnc2)c1-3`, for which the IC50 in the experiment on HL-60 amounted to 4.9 nM; in experiment [1], 0.34 nM.
On the same counts, the results for `CC1(C)CCC(C)(C)c2cc3c(cc21)CCc1c(-c2ccc(C(=O)O)cc2)csc1-3` are 2400 nM and more than 5 nM.
On the same counts, the results for `CC1(C)CCC(C)(C)c2cc3c(cc21)CCc1c(-c2ccc(C(=O)O)cc2)cn(-c2cnccc2Cl)c1-3` are 490 nM and 3.2 nM.
On the same counts, the results for `COc1ccncc1-n1cc(-c2ccc(C(=O)O)cc2)c2c1-c1cc3c(cc1CC2)C(C)(C)CCC3(C)C` are 650 nM and 5.6 nM.
As for `CC1(C)CCC(C)(C)c2cc3c(cc21)CCc1c(-c2ccc(C(=O)O)cc2)cn(Cc2ccccn2)c1-3`, the IC50 in the experiment with HL-60 was determined as 17 nM; in experiment [1] it was 0.14 nM.
On the same counts, the results for `CC1(C)Cc2c(-c3ccc(C(=O)O)cc3)cn(Cc3cccnc3)c2-c2cc3c(cc21)C(C)(C)CCC3(C)C` are 1000 nM and more than 50 nM.
Regarding `CC1(C)CCC(C)(C)c2cc(-c3cc(-c4ccc(C(=O)O)cc4)[nH]n3)ccc21`, in experiment [2], the ED1/3 was determined as 900 pM. This molecule also had an IC50 in experiment [1] of 19 nM.
Turning to `CC1(C)CCC(C)(C)c2cc3c(cc21)CCc1c(-c2ccc(C(=O)O)cc2)coc1-3`, the figures for the IC50 (in the experiment with HL-60; in experiment [1]) were 300 nM and more than 50 nM, respectively.
On the same counts, the results for `CC1(C)CCC(C)(C)c2cc3c(cc21)CCc1c(-c2ccc(C(=O)O)cc2)cn(Cc2ccncc2)c1-3` are 84 nM and 2.3 nM.
Turning to `CC1(C)CCC(C)(C)c2cc3c(cc21)CCc1c(-c2ccc(C(=O)O)cc2)n[nH]c1-3`, the ED1/3 entry in the experiment filed under Homo sapiens is “inactive”. For the same molecule, the 50% inhibitory concentration (IC50) in experiment [1] worked out at 17 nM.
With `CC1(C)CCC(C)(C)c2cc3c(cc21)SCc1c(-c2ccc(C(=O)O)cc2)cn(Cc2cccnc2)c1-3`, the IC50 in the experiment with HL-60 amounted to 5.6 nM; in experiment [1], 0.16 nM.
For `CC1(C)CCOc2cc3c(cc21)CCc1c(-c2ccc(C(=O)O)cc2)cn(Cc2cccnc2)c1-3`, in that order: 1600 nM and more than 50 nM.
For `CC1(C)CCC(C)(C)c2cc3c(cc21)CCc1c(-c2ccc(C(=O)O)cc2)c[nH]c1-3`, the IC50 in the experiment with HL-60 is more than 3000 nM; in experiment [1], 32 nM.
On the same counts, the results for `CC1(C)CCSc2cc3c(cc21)CCc1c(-c2ccc(C(=O)O)cc2)cn(Cc2cccnc2)c1-3` are 1100 nM and 13 nM.
In experiment [2], `CC1=C(/C=C/C(C)=C/C=C/C(C)=C/C(=O)O)C(C)(C)CCC1` [TRETINOIN] registered an ED1/3 of 340 pM. The molecule also had a 50% inhibitory concentration (IC50) in experiment [1] of 0.63 nM.
For `Cn1nc(-c2ccc(C(=O)O)cc2)c2c1-c1cc3c(cc1CC2)C(C)(C)CCC3(C)C`, the ED1/3 entry in the experiment listed under Homo sapiens was “inactive”. In addition, the half-maximal inhibitory concentration (IC50) in experiment [1] worked out at 16 nM.
Regarding `CC1(C)CCC(C)(C)c2cc3c(cc21)CCc1c(-c2ccc(C(=O)O)cc2)cn(C2CC2)c1-3`, the IC50 in the experiment with HL-60 came out at 360 nM; in experiment [1], 14 nM.
`CC1(C)CCC(C)(C)c2cc3c(cc21)CCc1c(-c2ccc(C(=O)O)cc2)cn(CC24CC5CC(CC(C5)C2)C4)c1-3`: the half-inhibitory concentration (IC50) in the experiment with HL-60 was more than 3000 nM; in experiment [1] it was more than 50 nM.
For `CC1(C)CCC(C)(C)c2cc3c(cc21)OCc1c(-c2ccc(C(=O)O)cc2)cn(Cc2cccnc2)c1-3`, in that order: 100 nM and 19 nM.
For `Cn1cc(-c2ccc(C(=O)O)cc2)c2c1-c1cc3c(cc1CC2)C(C)(C)CCC3(C)C`, in that order: 200 nM and more than 50 nM.
As to `CCCCCn1cc(-c2ccc(C(=O)O)cc2)c2c1-c1cc3c(cc1CC2)C(C)(C)CCC3(C)C`, the IC50 in the experiment with HL-60 was determined as 520 nM; in experiment [1], 19 nM.
For `CC1(C)CCC(C)(C)c2cc3c(cc21)CCc1c(-c2ccc(C(=O)O)cc2)cn(Cc2ccco2)c1-3`, in that order: 51 nM and 3.4 nM.
For `CC1(C)CCC(C)(C)c2cc3c(ccc4c(-c5ccc(C(=O)O)cc5)cn(Cc5cccnc5)c43)cc21`, in that order: 77 nM and 11 nM.
On the same counts, the results for `CC(C)Oc1cc2c(cc1C(C)C)CCc1c(-c3ccc(C(=O)O)cc3)cn(Cc3cccnc3)c1-2` are 69 nM and 0.97 nM.
Consider `CC1(C)CCC(C)(C)c2cc3c(cc21)CCc1c(-c2ccc(C(=O)O)cc2)cn(-c2cccnc2)c1-3`, for which the figures for the IC50 (in the experiment on HL-60; in experiment [1]) were 33 nM and 0.59 nM, respectively.
On the same counts, the results for `CC1(C)CCC(C)(C)c2cc3c(cc21)CCc1c(-c2ccc(C(=O)O)cc2)cn(Cc2ccccc2)c1-3` are 210 nM and 1.2 nM.
For `CC1(C)CCC(C)(C)c2cc3c(cc21)CCc1c(-c2ccc(C(=O)O)cc2)nn(Cc2cccnc2)c1-3`, in that order: 1.3 nM and 0.91 nM.
For `CC(C)Oc1cc2c(cc1Cl)CCc1c(-c3ccc(C(=O)O)cc3)cn(Cc3cccnc3)c1-2`, in that order: 230 nM and 2.9 nM.
With `CC(C)Oc1cc2c(cc1-c1ccccc1)CCc1c(-c3ccc(C(=O)O)cc3)cn(Cc3cccnc3)c1-2`, the results for the IC50 (in the experiment on HL-60; in experiment [1]) were 300 nM and 30 nM, respectively.
For `CC1(C)CCC(C)(C)c2cc3c(cc21)CCCc1c(-c2ccc(C(=O)O)cc2)cn(Cc2cccnc2)c1-3`, in that order: 78 nM and 4.7 nM.
